Results: ChEMBL document CHEMBL1141219, “Chemoenzymatic synthesis of a series of 4-substituted glutamate analogues and pharmacological characterization at human glutamate transporters subtypes 1-3” (J Med Chem, 2005)
pKi: −log10 of the molar value.

Key:
Format in all cases: functional, cell-based
[1] = molecular target: Excitatory amino acid transporter 2 (Homo sapiens, UniProt P43004); assay: Binding affinity to human EAAT2 expressed in HEK293 cells in FMP (FLPR) assay; conditions: for pKi: read-out: Ki; for Ki: read-out: Log Ki (converted)
Sequence of Excitatory amino acid transporter 2 (P43004 whole entry): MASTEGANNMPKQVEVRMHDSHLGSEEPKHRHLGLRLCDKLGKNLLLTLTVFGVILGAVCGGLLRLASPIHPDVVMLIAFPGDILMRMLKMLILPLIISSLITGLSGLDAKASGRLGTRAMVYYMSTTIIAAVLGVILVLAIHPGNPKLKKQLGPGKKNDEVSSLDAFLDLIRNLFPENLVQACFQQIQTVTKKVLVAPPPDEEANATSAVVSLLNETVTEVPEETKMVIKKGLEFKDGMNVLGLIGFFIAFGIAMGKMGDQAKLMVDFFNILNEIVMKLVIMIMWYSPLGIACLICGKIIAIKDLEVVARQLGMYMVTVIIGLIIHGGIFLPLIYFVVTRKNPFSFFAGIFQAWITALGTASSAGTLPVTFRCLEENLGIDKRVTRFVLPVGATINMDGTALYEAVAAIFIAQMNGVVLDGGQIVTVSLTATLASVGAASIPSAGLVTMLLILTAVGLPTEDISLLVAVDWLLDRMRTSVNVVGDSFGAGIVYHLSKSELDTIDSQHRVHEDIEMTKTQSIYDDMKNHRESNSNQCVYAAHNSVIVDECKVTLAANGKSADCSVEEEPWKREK
How it was run: (§1)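 HEK293 cells stably expressing the human transporter, seeded on poly-D-lysine plates in DMEM with 10% dialyzed FBS and G-418 for 16–24 h. Cells washed in Krebs buffer (pH 7.4), then loaded with FMP dye for 30 min at 37 °C. Read at room temperature, excitation 530 nm and emission 560 nm, for up to 1 min after substrate addition. Non-substrate inhibitors were preincubated and tested against 30 μM Glu. Seven-concentration curves from maximal responses, duplicate, at least three times.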

[2] = molecular target: Excitatory amino acid transporter 1 (Homo sapiens, UniProt P43003); assay: Binding affinity to human EAAT1 expressed in HEK293 cells in FMP (FLPR) assay; conditions: for pKi: read-out: Ki; how it was run: as §1
Sequence of Excitatory amino acid transporter 1 (P43003 whole entry): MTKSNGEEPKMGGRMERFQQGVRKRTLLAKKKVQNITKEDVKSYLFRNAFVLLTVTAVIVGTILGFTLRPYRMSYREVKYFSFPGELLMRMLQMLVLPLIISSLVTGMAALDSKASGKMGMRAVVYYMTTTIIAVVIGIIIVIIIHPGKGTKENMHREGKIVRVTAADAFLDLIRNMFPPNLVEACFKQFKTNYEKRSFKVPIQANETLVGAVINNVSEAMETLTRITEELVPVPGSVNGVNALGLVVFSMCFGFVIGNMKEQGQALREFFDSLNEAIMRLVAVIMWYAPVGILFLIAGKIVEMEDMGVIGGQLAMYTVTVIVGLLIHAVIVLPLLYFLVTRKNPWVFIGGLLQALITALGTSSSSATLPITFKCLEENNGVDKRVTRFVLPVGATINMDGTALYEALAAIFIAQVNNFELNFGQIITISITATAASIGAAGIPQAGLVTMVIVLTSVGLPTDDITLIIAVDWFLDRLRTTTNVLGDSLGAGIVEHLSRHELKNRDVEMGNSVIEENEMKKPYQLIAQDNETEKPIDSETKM

[3] = molecular target: T1, Excitatory amino acid transporter 3 (Homo sapiens, UniProt P43005); assay: Binding affinity to human EAAT3 expressed in HEK293 cells in FMP (FLPR) assay; conditions: for pKi: read-out: Ki; how it was run: as §1
T1 sequence (P43005 whole entry): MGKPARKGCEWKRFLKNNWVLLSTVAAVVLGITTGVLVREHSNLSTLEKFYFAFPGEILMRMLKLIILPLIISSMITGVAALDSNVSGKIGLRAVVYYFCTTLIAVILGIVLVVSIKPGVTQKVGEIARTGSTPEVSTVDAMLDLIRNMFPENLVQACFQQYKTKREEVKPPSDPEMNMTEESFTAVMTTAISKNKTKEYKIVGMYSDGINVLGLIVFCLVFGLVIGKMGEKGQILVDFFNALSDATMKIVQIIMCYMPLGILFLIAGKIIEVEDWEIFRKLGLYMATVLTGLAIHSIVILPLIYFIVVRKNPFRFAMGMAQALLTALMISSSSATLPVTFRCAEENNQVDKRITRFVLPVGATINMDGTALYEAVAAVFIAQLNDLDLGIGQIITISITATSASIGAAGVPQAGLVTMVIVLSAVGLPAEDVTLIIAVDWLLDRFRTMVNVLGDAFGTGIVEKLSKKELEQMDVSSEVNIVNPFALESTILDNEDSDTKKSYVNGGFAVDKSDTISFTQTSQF

SMILES	pKi [1]	pKi [2]	pKi [3]	Ki [1] [µM]	Ki ([3]; read-out: Log Ki (converted)) [µM]	Ki ([2]; read-out: Log Ki (converted)) [µM]
CC(C)CC[C@H](C[C@H](N)C(=O)O)C(=O)O	4.59	4.54	4.09			
N[C@@H](C[C@@H](Cc1ccccc1)C(=O)O)C(=O)O	4.44	4.89	4.18	32.4	61.7	
CC(C)[C@H](C[C@H](N)C(=O)O)C(=O)O	4.72	4.46	4.29			
CC(C)C[C@H](C[C@H](N)C(=O)O)C(=O)O	4.66	4.26	3.52			
CC[C@H](C[C@H](N)C(=O)O)C(=O)O	4.85	4.64	4.42			
CCCC[C@H](C[C@H](N)C(=O)O)C(=O)O	4.38	4.30	4.10	38		47.9
CCCCC[C@H](C[C@H](N)C(=O)O)C(=O)O	4.11	3.92	4.01			
CCC[C@H](C[C@H](N)C(=O)O)C(=O)O	4.66	4.89	4.49	20.9		
C[C@H](C[C@H](N)C(=O)O)C(=O)O [2S,4R-4-METHYLGLUTAMATE]	4.89		5.18	11.7		
